Active and inactive are the calls of the source. The calls are words filed in the database; no cut-off is given here.
Experiments:
U-937 [1] = assay: Induction of apoptosis in human U937 cells at 50 uM after 45 hrs by flow cytometry; type: functional, cell-based
Outline: (§1)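 Apoptosis was taken as the pre-G1 peak after propidium iodide staining in hypotonic citrate/Triton buffer (30 min, dark) and flow cytometry. Triplicate experiments.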

U-937 [2] = assay: Induction of apoptosis in human U937 cells at 5 uM after 45 hrs by flow cytometry; type: functional, cell-based; outline: as §1
[3] = target: T1, NAD-dependent protein deacetylase sirtuin-2 (Homo sapiens, UniProt Q8IXJ6); assay: Inhibition of human SIRT2 expressed in Escherichia coli using Gln-Pro-Lys-Lys(Ac) as substrate after 1 hr by Fluor de Lys fluorescence based assay
T1 sequence (Q8IXJ6 whole entry): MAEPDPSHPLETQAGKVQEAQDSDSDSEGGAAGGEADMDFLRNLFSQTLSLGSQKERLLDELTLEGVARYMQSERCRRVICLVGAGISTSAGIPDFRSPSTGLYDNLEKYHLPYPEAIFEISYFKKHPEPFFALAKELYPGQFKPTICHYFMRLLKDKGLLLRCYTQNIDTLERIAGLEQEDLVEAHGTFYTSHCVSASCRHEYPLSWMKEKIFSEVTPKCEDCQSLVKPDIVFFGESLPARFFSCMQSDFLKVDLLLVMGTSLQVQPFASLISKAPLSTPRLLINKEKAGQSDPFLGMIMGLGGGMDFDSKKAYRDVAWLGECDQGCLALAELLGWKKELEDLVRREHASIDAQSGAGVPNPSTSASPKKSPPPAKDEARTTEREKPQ
Outline: (§2)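 Recombinant full-length human sirtuin expressed in E. coli was incubated 1 h at 37 °C with p53-derived AMC-conjugated acetyl-peptide (SIRT1: Arg-His-Lys-Lys(Ac); SIRT2: Gln-Pro-Lys-Lys(Ac); […]) and NAD+ ([…]). The reaction was stopped and developed with developer containing 2 mM nicotinamide, and fluorescence read at ex 360/em 460 nm. Compound fluorescence was subtracted using an enzyme-free counter assay. Triplicate.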

[4] = Cytotoxicity against human 30PT cells after 72 hrs by celltiter-glo luminescent assay; type: functional
Outline: (§3)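 Patient-derived CSC spheroids were dissociated, plated at 2000–3000 viable cells, and held 24 h at 37 °C in 5% CO2. They were then treated 72 h with eight 1:3 serial dilutions (0.023–50 μM), with 0.1% DMSO as control, in triplicate. Viability was read by CellTiter-Glo luminescence relative to DMSO, and CC50 was obtained by 4-parameter logistic fit (mean of three experiments).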

[5] = Cytotoxicity against human 30P cells after 72 hrs by celltiter-glo luminescent assay; type: functional; outline: as §3
[6] = Cytotoxicity against human CRC 1.1 cells after 72 hrs by celltiter-glo luminescent assay; type: functional; outline: as §3
[7] = Cytotoxicity against human CRO cells after 72 hrs by celltiter-glo luminescent assay; type: functional; outline: as §3
MOLT-4 [8] = assay: Antiproliferative activity against human MOLT4 cells at 25 uM after 24 to 72 hrs by MTT assay; type: functional, cell-based
Outline: (§4)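 Cells exposed to compound for 24, 48 and 72 h; growth inhibition read by MTT and expressed as percentage antiproliferative activity.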

U-937 [9] = assay: Cell cycle arrest in human U937 cells assessed as accumulation at S phase at 25 uM after 40 hrs by flow cytometry; type: functional, cell-based
[10] = Cytotoxicity against human 30PT cells at 50 uM after 72 hrs by celltiter-glo luminescent assay; type: functional; outline: as §3
[11] = Cytotoxicity against human 30P cells at 50 uM after 72 hrs by celltiter-glo luminescent assay; type: functional; outline: as §3
Homo sapiens = species: Homo sapiens; assay: (§5) Cytotoxicity against human CRC 1.1 cells at 50 uM after 72 hrs by celltiter-glo luminescent assay; type: functional; outline: as §3
[12] = Cytotoxicity against human CRO cells at 50 uM after 72 hrs by celltiter-glo luminescent assay; type: functional; outline: as §3
U-937 [13] = assay: Granulocytic differentiation in human U937 cells assessed as increase of CD11c cells at 25 uM after 40 hrs by FACS analysis relative to control; type: functional
Outline: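 U937 cells treated 40 h at 25 μM, then stained with PE-conjugated anti-CD11c (PE mouse IgG1 as isotype control) for 30 min at 4 °C in the dark. Cells were washed in PBS and taken up in PBS with 0.25 μg/mL propidium iodide. Differentiation = CD11c-positive cells minus PI-positive dead cells, by FACS.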

U-937 [14] = assay: Induction of apoptosis in human U937 cells after 45 hrs by flow cytometry; type: functional; design: concentration or dose not given beside the values; details: in the assay text read “40 hrs” for “45 hrs”; outline: as §1
U-937 [15] = assay: Cell cycle arrest in human U937 cells at 25 uM after 40 hrs by flow cytometry; type: functional, cell-based
[16] = as §5; type: functional; outline: as §3
MOLT-4 [17] = assay: Antiproliferative activity against human MOLT4 cells at 100 uM by MTT assay; type: functional, cell-based; details: TDE = time-dependent effect; outline: as §4
MOLT-4 [18] = assay: Antiproliferative activity against human MOLT4 cells at 100 uM after 24 to 72 hrs by MTT assay; type: functional, cell-based; outline: as §4
MDA-MB-231 = assay: Antiproliferative activity against human MDA-MB-231 cells at 50 uM after 24 to 72 hrs by MTT assay; type: functional, cell-based; outline: as §4
RKO = assay: Antiproliferative activity against human RKO cells at 50 uM after 24 to 72 hrs by MTT assay; type: functional, cell-based; outline: as §4
MOLT-4 [19] = assay: Antiproliferative activity against human MOLT4 cells at 50 uM after 24 to 72 hrs by MTT assay; type: functional, cell-based; outline: as §4
[20] = target: T2, NAD-dependent protein deacetylase sirtuin-1 (Homo sapiens, UniProt Q96EB6); assay: Inhibition of human N-terminal GST-tagged SIRT1 expressed in Escherichia coli using Arg-His- Lys-Lys(Ac) as substrate after 1 hr by Fluor de Lys fluorescence based assay; outline: as §2
T2 sequence (Q96EB6 whole entry): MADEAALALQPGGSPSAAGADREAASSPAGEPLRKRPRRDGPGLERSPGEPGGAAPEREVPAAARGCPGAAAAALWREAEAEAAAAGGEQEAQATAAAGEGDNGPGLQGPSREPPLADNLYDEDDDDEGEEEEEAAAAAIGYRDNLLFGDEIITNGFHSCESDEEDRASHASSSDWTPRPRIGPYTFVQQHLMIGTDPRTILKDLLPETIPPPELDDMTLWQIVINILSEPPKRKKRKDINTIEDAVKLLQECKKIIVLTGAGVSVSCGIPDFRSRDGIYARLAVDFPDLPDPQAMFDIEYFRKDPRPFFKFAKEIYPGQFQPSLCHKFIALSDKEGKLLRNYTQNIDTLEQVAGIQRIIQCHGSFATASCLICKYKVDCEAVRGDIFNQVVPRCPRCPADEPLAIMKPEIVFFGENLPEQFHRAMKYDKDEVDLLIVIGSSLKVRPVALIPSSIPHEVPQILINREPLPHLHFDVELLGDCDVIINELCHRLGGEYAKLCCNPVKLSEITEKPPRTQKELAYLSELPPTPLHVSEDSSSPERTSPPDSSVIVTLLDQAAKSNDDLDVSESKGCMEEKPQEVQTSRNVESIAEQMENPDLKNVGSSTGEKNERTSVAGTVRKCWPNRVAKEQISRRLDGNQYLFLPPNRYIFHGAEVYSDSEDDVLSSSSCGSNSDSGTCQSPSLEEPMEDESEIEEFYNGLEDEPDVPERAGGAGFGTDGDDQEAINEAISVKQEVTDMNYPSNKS

Row | SMILES | Activity (U-937 [1]) | Activity (U-937 [2]) | CC50 [4] [µM] | CC50 [5] [µM] | CC50 [6] [µM] | Activity (MOLT-4 [8]) | inhibition at 50 µM [12] [%] | Activity (MOLT-4 [18]) | further results
1 | CC(CS(=O)(=O)c1cccc(/N=C/c2c(O)ccc3ccccc23)c1)c1ccccc1 (centres undefined) | Active | inactive | – | – | – | – | – | – | –
2 | CC(CS(=O)(=O)c1ccccc1/N=C/c1c(O)ccc2ccccc12)c1ccccc1 (centres undefined) | Active | inactive | 15.3 | 17.4 | 19.5 | Active | – | – | IC50 [3]: 24.2 µM; CC50 [7]: 15.7 µM
3 | CC(C(=O)Nc1ccccc1/N=C/c1c(O)ccc2ccccc12)c1ccccc1 (centres undefined) | Active | inactive | – | – | – | – | – | – | Activity (U-937 [9]): Active
4 | NC(=O)C1CCCc2c1[nH]c1ccc(Cl)cc21 (centres undefined) | – | – | – | – | – | – | 20 | – | inhibition at 50 µM [10]: 20%; inhibition at 50 µM [11]: 10%; inhibition (Homo sapiens): inactive; Activity (U-937 [13]): inactive; Activity (U-937 [14]): inactive; Activity (U-937 [15]): inactive
5 | N#C/C(=C\c1ccc(-c2cc(Cl)ccc2Cl)o1)C(=O)Nc1cccc2ncccc12 | – | – | 9.6 | – | – | – | 50 | – | inhibition at 50 µM [16]: 50%; Activity (U-937 [13]): inactive; Activity (U-937 [14]): inactive; Activity (U-937 [15]): inactive
6 | CC(C[S+]([O-])c1ccccc1/N=C/c1c(O)ccc2ccccc12)c1ccccc1 (centres undefined) | Active | inactive | – | – | – | Active | 33 | Active | inhibition at 50 µM [10]: 39%; inhibition at 50 µM [11]: 42%; inhibition at 50 µM [16]: 46%; Activity (MOLT-4 [17]): tde
7 | CC(CSc1cccc(/N=C/c2c(O)ccc3ccccc23)c1)c1ccccc1 (centres undefined) | Active | inactive | 15.6 | 15.5 | 20 | Active | – | – | CC50 [7]: 14.5 µM; Activity (MDA-MB-231): Active; Activity (RKO): Active; Activity (MOLT-4 [19]): Active
8 | CC(C[S+]([O-])c1cccc(/N=C/c2c(O)ccc3ccccc23)c1)c1ccccc1 (centres undefined) | Active | inactive | – | 35 | 23.4 | Active | – | Active | IC50 [20]: 40.3 µM
9 | CC(C[S+]([O-])c1ccc(/N=C/c2c(O)ccc3ccccc23)cc1)c1ccccc1 (centres undefined) | Active | inactive | – | – | – | – | – | Active | Activity (MOLT-4 [17]): tde
10 | CC(CSc1ccccc1/N=C/c1c(O)ccc2ccccc12)c1ccccc1 (centres undefined) | Active | inactive | – | – | – | Active | – | – | –

Source: ChEMBL document CHEMBL2177084, “Discovery of salermide-related sirtuin inhibitors: binding mode studies and antiproliferative effects in cancer cells including cancer stem cells” (J Med Chem, 2012)
